Consider two molecules from publication PMC12394899 (RSC Medicinal Chemistry, 2025).

Structures are written as SMILES.

One assay relates to MDA-MB-231 cells. The experiment in a line: MTT assay, MDA-MB-231. In kind it is cell-based. The note with it: Homo sapiens, MDA-MB-231, 48 h, read-out: MTT IC50. Summed up: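 TNBC cells maintained in DMEM with 10% FBS at 37 °C, 5% CO2. About 10 000 cells/well seeded and exposed to test compound at 0.5–80 μM for 48 h, with 0.1% DMSO medium as control. MTT (1 mg mL−1) added for 4 h at 37 °C. Formazan dissolved in DMSO for 30 min at room temperature. Absorbance read at 540 nm.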
A general note: Tetrazolium dyes change colour on reduction, which living cells bring about.

In assay [1] the target is T1, rat α2,3-O-sialyltransferase ST3GAL1 (Rattus norvegicus, UniProt Q6H8N0).
T1 sequence (Q6H8N0 1-340): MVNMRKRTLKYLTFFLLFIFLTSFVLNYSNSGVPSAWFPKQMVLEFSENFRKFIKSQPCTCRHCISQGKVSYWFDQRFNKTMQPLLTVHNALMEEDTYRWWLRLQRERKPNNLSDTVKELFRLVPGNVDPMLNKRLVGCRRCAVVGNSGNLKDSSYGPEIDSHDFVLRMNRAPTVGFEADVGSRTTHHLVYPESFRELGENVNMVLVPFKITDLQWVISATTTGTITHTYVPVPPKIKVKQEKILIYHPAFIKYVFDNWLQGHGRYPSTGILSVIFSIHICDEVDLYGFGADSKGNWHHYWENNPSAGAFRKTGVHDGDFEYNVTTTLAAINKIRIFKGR
Conditions: cited from earlier work.

Turning to `c1ccc2c(Cc3c[nH]c4ccccc34)c[nH]c2c1` [3,3′-DIM, 3,3′-diindolylmethane], the IC50 (as a rule, the midpoint of a concentration-inhibition curve) in the assay with MDA-MB-231 cells lay within 40 to 80 µM.

`C[C@H](CCC(=O)O)[C@H]1CC[C@H]2[C@@H]3CC[C@@H]4C[C@H](O)CC[C@]4(C)[C@H]3CC[C@]12C` [LCA, Lithocholic acid]: in assay [1], the “ST3GAL1 % Inhibition at 500 μM” value was 53%.
